Measurements from different studies.
Protocols differ between the studies behind these lines.
Target: Testis-specific serine/threonine-protein kinase 3 (TSSK3, Homo sapiens, UniProt Q96PN8)
Sequence (Q96PN8 1-268, as in one of the studies): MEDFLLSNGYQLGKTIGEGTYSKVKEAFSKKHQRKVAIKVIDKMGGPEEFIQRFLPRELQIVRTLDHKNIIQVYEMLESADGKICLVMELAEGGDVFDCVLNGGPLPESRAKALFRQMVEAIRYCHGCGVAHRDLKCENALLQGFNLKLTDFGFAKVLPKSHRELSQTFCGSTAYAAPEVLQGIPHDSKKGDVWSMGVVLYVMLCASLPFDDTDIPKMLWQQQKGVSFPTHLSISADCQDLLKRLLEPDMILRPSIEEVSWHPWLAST

SMILES | effect on | method | tested at | remaining binding [%]
COc1cc(-c2cn(C3CCc4c(F)cccc4N(CC(F)(F)F)C3=O)nn2)ccc1-n1cnc(C)c1 (centres unmarked) | cell-free assay | competition with immobilised ligand | 1 µM | 97
CNC(=O)[C@@H]1CC[C@@H](n2c(-c3ccc4cnccc4c3)nc3ccc(C(=O)NCc4cccc(C(N)=O)c4)cc32)C1 | binding | competition with immobilised ligand | 1 µM | 100
Cc1cnc(Nc2ccc(C(=O)N3CCC(N4CCCC4)CC3)cc2)nc1-c1cc2ccccc2s1 | binding | competition with immobilised ligand | 1 µM | 84
C=CC(=O)N1CCC(C(=O)NCC(=O)N2CCN(c3nc(-c4cnc(N)nc4C(F)F)nc(N4CCOCC4)n3)CC2)CC1 | binding | competition with immobilised ligand | 1 µM | 100
C[C@@H](c1ccc(-n2cnc3c(N)ncnc32)cc1)N1CCc2nn(C)c(Cc3ccccc3)c2C1=O | binding | competition with immobilised ligand | 0.1 µM | 70
CN(C)c1ncc(F)c(-c2cnn3ncccc23)n1 | binding | – | 1 µM | 99
O=C(Nc1cnc(Oc2ccc(F)cc2)nc1)N1CCc2ncccc2[C@@H]1c1ccc(F)cc1 | cell-free assay | competition with immobilised ligand | 1 µM | 86
O=C(c1ccc(Nc2ncc(Cl)c(-c3cc4ccccc4s3)n2)cc1)N1CCC(N2CCCC2)CC1 | binding | competition with immobilised ligand | 1 µM | 85
CN(CCCC(F)(F)F)c1nccc(-c2cnn3ncccc23)n1 | binding | – | 1 µM | 85
C[C@H](c1ccc(F)cc1)N(Cc1cccc(C(=O)O)c1)C(=O)c1cnc2ccccc2c1 | cell-free assay | competition with immobilised ligand | 1 µM | 64
N[C@H]1CCN(c2nccc(-c3cnn4ncccc34)n2)C1 | binding | – | 1 µM | 88
CNC(=O)Nc1ccc2c(c1)[C@@]1(CC2)OC(=O)N(CC(=O)N(Cc2ccc(F)cc2)[C@@H](C)C(F)(F)F)C1=O | cell-free assay | competition with immobilised ligand | 1 µM | 100
CN(C)c1nccc(-c2cnn3ncccc23)n1 | binding | – | 1 µM | 100
O=C(Nc1c[nH]nc1C(=O)NC1CCNCC1)c1cc(F)cc(F)c1 | binding | competition with immobilised ligand | 1 µM | 100
Nc1ncc2c(n1)-c1c([nH]c3ccc(C#CC4CC4)cc13)CCCC2 | binding | competition with immobilised ligand | 1 µM | 70
O=C(NCCCN1CCOCC1)c1ccc(Nc2nccc(-c3cc4ccccc4s3)n2)cc1 | binding | competition with immobilised ligand | 1 µM | 79
C[C@H]1CCN(c2nccc(-c3cnn4ncccc34)n2)C1 | binding | – | 1 µM | 92
Nc1c(C(=O)NCc2ccc(C(=O)NCCCC3CCCCC3)cc2)cnn1-c1ccccc1 | cell-free assay | competition with immobilised ligand | 0.1 µM | 100
CN(c1nccc(-c2cnn3ncccc23)n1)C1CC1 | binding | – | 1 µM | 99
O=C(Nc1ccc(Oc2ccc(F)cc2)cc1)N1CCc2ncccc2[C@H]1c1ccc(F)cc1 | cell-free assay | competition with immobilised ligand | 1 µM | 98
